Experimental data from the EternaBench riboswitch data.

Tested on: MS2 coat protein
Test: apparent Kd, MS2 coat protein; higher = weaker binding; RNA-MaP array; tryptophan 2.4 mM where present
Summary of the method: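 Stalled E. coli RNA polymerase transcribed each design on Illumina sequencing-chip clusters. The clusters were titrated with SNAP-549-labelled MS2 coat protein, starting at 0.7 or 1.5 nM and doubling up to 3 µM, first without ligand and then with constant ligand, in 100 mM Tris-HCl pH 7.5, 80 mM KCl, 4 mM MgCl2, BSA, DTT, yeast tRNA and Tween-20. Green signal was normalised to red-channel RNA signal and to the control-cluster median Fmax. The apparent Kd is the median of filtered binding-curve fits made for each cluster.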

[1] = designed as: OFF switch for tryptophan, no ligand
[2] = ligand present: tryptophan, designed as: OFF switch for tryptophan
[3] = designed as: ON switch for tryptophan, no ligand
[4] = ligand present: tryptophan, designed as: ON switch for tryptophan

Sequence	apparent Kd [1]	apparent Kd [2]	apparent Kd [3]	apparent Kd [4]
GGUUGGUCCUCACAUGAGGAUCACCCAUGUCGAGGACCGGUACGGCCGCCACUCGAUUGUACCAGGGCUUAAGAGCCUAUGAGCA	0.0111 µM	0.00844 µM		
GAGGAAACUCACAUGAGGAUCACCCAUGUACGAGGACCGGUACGGCCGCCACUCGAAACCAUGGGCGGUAGUACGUGGAAGCUUG	0.0218 µM	0.0959 µM		
AACAUACAGUUUUAGGUGGAUAUAAGGCGGCGAGGACCGGUACGGCCGCCACUCGCGUACAUGAGGAUCACCCAUGUCUGAAGCU			0.0603 µM	0.0465 µM
AGAGCAUUGACGGCCGCCACUUAUGUCACAUGAGGAUCACCCAUGUGAUGGGUGAUAGCCCGGUUGAGGACCGGGUCAAUGCUCA			0.0127 µM	0.0179 µM
GUGAGCGCCGAACAUCGCUGGUCCUCUAUCCGAGGACCGGUACGGCCGCCACUCGACAUGAGGAUCACCCAUGUUGGCACUGGCG	0.00937 µM	0.0106 µM		
CCUCAUGAACAUGAGGAUCACCCAUGUACACGAGGACCGGUACGGCCGCCACUCGAAUAACCUAAAUAUAAAUAAUAAUAAUAGG	0.0158 µM	0.043 µM		
AUAAAUGGGUUAAUUAGUUUUAGGUCCAGUCGAGGACCGGUACGGCCGCCACUCGUCCCAAGUUACAUGAGGAUCACCCAUGUUA	0.0466 µM	0.0675 µM		
GUUAUAUGAAAACAUAUAACAGUGGGUGAACGAGGACCGGUACGGCCGCCACUCGGACAUGAGGAUCACCCAUGUCCAUGUGAAA	0.0158 µM	0.0414 µM		
UCGUUUUAGUCGGCCGCCACUGGUCUCAUGUUCAACAUGAGGAUCACCCAUGUAUCUUAUUUUAACAGGACCGGGACGUAAUAGA	0.0508 µM	0.0198 µM		
UCGUGUCUAUUGGUUUAGCUUUAAUCGUUACGAGGACCGGUACGGCCGCCACUCGAUUUAACAUGAGGAUCACCCAUGUACUCUC	0.019 µM	0.0212 µM		
CCACUUUCUUUUAUCUUUCUUUCUUUGUUACGAGGACCGGUACGGCCGCCACUCGUGGUGUGUGGUACAUGAGGAUCACCCAUGU			0.0237 µM	0.0224 µM
UCUGUUUGCUUUGUUUGUUUCUUCUUUGAGCGAGGACCGGUACGGCCGCCACUCGGGUUACAUGAGGAUCACCCAUGUGGUUUCU			0.0989 µM	0.0578 µM
AGGUACGAAAACGUGGGUGAGUCGUACCAACGAGGACCGGUACGGCCGCCACUCGAAUAAACAUGAGGAUCACCCAUGUAAUAAU			0.0424 µM	0.107 µM
UAAGUUAGGGCGGCCGCCACUCGAACAUGAGGAUCACCCAUGUAAAUUAAUUAAAGGACAUGAAUGAGGACCGGGCCAAGUUAGA			0.0157 µM	0.0134 µM
GUCCUCAUGACGGCCGCCACUACACAUGAGGAUCACCCAUGUAAUGAUCCCUUAAAUGAUAAUAGUAGGACCGGGUCACUGUAAG			0.457 µM	0.699 µM
AUCUUUGACGAUCUGGGAAAACCAGAUCGGCGAGGACCGGUACGGCCGCCACUCGUGUAUAAUAUACAUGAGGAUCACCCAUGUA			0.0404 µM	0.0296 µM

Sequence	apparent Kd [1]	apparent Kd [2]	apparent Kd [3]	apparent Kd [4]
GUACACUAGUCGGCCGCCACUGUUACAUGAGGAUCACCCAUGUAGGAUCACCCAUGACAUGAGGAUAGGACCGGGACGCAUGAGG	0.045 µM	0.0413 µM		
UCAUAAGUACCGGUCCUCAGAUCCUCAUGACGAGGACCGGUACGGCCGCCACUCGAAACAUGAGGAUCACCCAUGUAAUAACAUU	0.0209 µM	0.0185 µM		
AUAAUAAUGUCGGCCGCCACUAUAAACAUGAGGAACAUGAGGAUCACCCAUGUAUGAGGAUCACCUAGGACCGGGACUAAUAUUA	0.0476 µM	0.0433 µM		
UAUAUAUAUCACUAACUGUUCUUGAGGUCUCGAGGACCGGUACGGCCGCCACUCGUACCGCCUCACAUGAGGAUCACCCAUGUCC	0.063 µM	0.0591 µM		
AAUAAGAUCCUCAUGUGAGUCGUACCAUAACGAGGACCGGUACGGCCGCCACUCGAACAUGAGGAUCACCCAUGUAGGUACGACA			0.118 µM	0.176 µM
GGGUGGUAGGCGGCCGCCACUGAUUUUUAUUUAUAGAUGACAUGAGGAUCACCCAUGUUUAUAUGCAGGACCGGGCCUGUUGUGG			0.0157 µM	0.0142 µM
AGAUUCGACACGGCCGCCACUCGUGACAGAUUUCGCAGUGGUCAACAUGAGGAUCACCCAUGUCUGAGGACCGGGUGUUGAGUCU	0.0335 µM	0.474 µM		
GUUUUAUACUCGGCCGCCACUGAGAGAGUCAUGUAAACAUGAGGAUCACCCAUGUAAUAUAUAUACAGGACCGGGAGUAGGGUAA	0.0129 µM	0.0154 µM		
AUCAUAAUAGCCUCGUGUAAUUAAAUGGAACGAGGACCGGUACGGCCGCCACUCGAUAUAAACAUGAGGAUCACCCAUGUAAGCA	0.0655 µM	0.0583 µM		
CGUAUUGGAAACAGUACGAGUGAUCCGGUCCGAGGACCGGUACGGCCGCCACUCGAUAUAAAUAAACAUGAGGAUCACCCAUGUA	0.0163 µM	0.0257 µM		
CACGAAAGAUCGGCCGCCACUCAUGUUUCUUACAUGAGGAUCACCCAUGUAUUUUCUUUCUUUUAGAGGACCGGGAUCGAGCGUG			0.0408 µM	0.0184 µM
AACAUGAGGAUCACCCAUGUCCUCGUGUACCGAGGACCGGUACGGCCGCCACUCGGUUCUCGCGAGGAUGGUCAAAGACUAUCCA			0.417 µM	0.47 µM
AAUUAUCAGUCGGCCGCCACUGACACAUGAGGAUCACCCAUGUAACAUGGGUAAAAUUAACUGAACAGGACCGGGACAAAGGCUA	0.378 µM	0.499 µM		
UUUAUUAUUGACUCGUUUUGGUAUUAAGAACGAGGACCGGUACGGCCGCCACUCGUGAUAUACAUGAGGAUCACCCAUGUUAGCA			0.0151 µM	0.0155 µM
CACGAAAGAUCGGCCGCCACUAACCUGUGUGUACUAGCACAUGAGGAUCACCCAUGUUCUUGCGUUAGGACCGGGAUUGAGCGUG	0.023 µM	0.0217 µM		
